Assay results as given in ChEMBL document CHEMBL2029214, “Radiosynthesis and evaluation of an (18)F-labeled positron emission tomography (PET) radioligand for brain histamine subtype-3 receptors based on a nonimidazole 2-aminoethylbenzofuran chemotype” (J Med Chem, 2012).

Key:
[1] = Drug uptake in rhesus monkey frontal cortex at 3.91+/-0.46 mCi, iv administered 30 mins post-(R)-(4-fluorophenyl)(2-(2-(2-methylpyrrolidin-1-yl)ethyl)benzofuran-5-yl)methanone treatment measured up to 180 mins by PET imaging; type: ADME, organism-based, Macaca mulatta; details: in vivo
[2] = Drug uptake in rhesus monkey cerebellum at 3.91+/-0.46 mCi, iv at 180 mins by PET imaging; type: ADME, organism-based, Macaca mulatta; details: in vivo, 3 h
[3] = test system: Striatum; assay: Drug uptake in rhesus monkey striatum at 3.91+/-0.46 mCi, iv administered 30 mins post-ciproxifan treatment measured at 180 mins by PET imaging; type: ADME, organism-based, Macaca mulatta; details: in vivo, 3 h
How it was run: (§1)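 Male rhesus monkeys (7.3 ± 0.8 kg; n = 4 baseline), ketamine 10 mg/kg i.m. then 1.5% isoflurane in O2. […] [18F]ligand given i.v. Focus 220 microPET, 180 min (one scan 120 min), 45 frames 30 s–5 min, scatter/attenuation corrected, decay-corrected; template-normalized regions; uptake as SUV.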

[4] = test system: Hippocampus; assay: Drug uptake in rhesus monkey hippocampus at 3.91+/-0.46 mCi, iv administered 30 mins post-(R)-(4-fluorophenyl)(2-(2-(2-methylpyrrolidin-1-yl)ethyl)benzofuran-5-yl)methanone treatment measured up to 180 mins by PET imaging; type: ADME, organism-based, Macaca mulatta; details: in vivo; how it was run: as §1
[5] = test system: Brain; assay: Drug uptake in FVB mouse whole brain at 73+/-29 uCi, iv at 90 mins by PET imaging; type: ADME, organism-based; details: in vivo, 1.5 h
How it was run: (§2)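 Dynamic microPET ran 120 min with frames of 20 s to 20 min, without attenuation or scatter correction. Decay-corrected whole-brain curves expressed as SUV = (%ID/cm3) × (g body weight).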

[6] = Drug uptake in rhesus monkey frontal cortex at 3.91+/-0.46 mCi, iv at 180 mins by PET imaging; type: ADME, organism-based, Macaca mulatta; details: in vivo, 3 h; how it was run: as §1
[7] = test system: Striatum; assay: Drug uptake in rhesus monkey striatum at 3.91+/-0.46 mCi, iv at 180 mins by PET imaging; type: ADME, organism-based, Macaca mulatta; details: in vivo, 3 h; how it was run: as §1
[8] = test system: Plasma; assay: Drug metabolism in rhesus monkey plasma assessed as radiometabolite formation at 3.87 mCi, iv administered 30 mins post-ciproxifan treatment by radio-HPLC; type: ADME, organism-based, Macaca mulatta; details: in vivo, 0.5 h
[9] = Drug uptake in rhesus monkey thalamus at 3.91+/-0.46 mCi, iv at 180 mins by PET imaging; type: ADME, organism-based, Macaca mulatta; details: in vivo, 3 h; how it was run: as §1
[10] = test system: Brain; assay: Drug metabolism in rhesus monkey brain assessed as radiodefluorination at 3.91 mCi, iv by PET; details: in vivo
[11] = test system: Plasma; assay: Drug metabolism in rhesus monkey plasma assessed as decrease in unchanged compound at 3.87 mCi, iv by radio-HPLC; type: ADME, organism-based, Macaca mulatta; details: in vivo
[12] = test system: Plasma; assay: Drug metabolism in rhesus monkey plasma assessed as radiometabolite formation at 3.87 mCi, iv administered 30 mins post-(R)-(4-fluorophenyl)(2-(2-(2-methylpyrrolidin-1-yl)ethyl)benzofuran-5-yl)methanone treatment by radio-HPLC; type: ADME, organism-based, Macaca mulatta; details: in vivo, 0.5 h
[13] = Drug uptake in rhesus monkey skull at 3.91+/-0.46 mCi, iv at 180 mins by PET imaging; type: ADME, organism-based, Macaca mulatta; details: in vivo, 3 h
[14] = Drug uptake in rhesus monkey cerebellum at 3.91+/-0.46 mCi, iv administered 30 mins post-(R)-(4-fluorophenyl)(2-(2-(2-methylpyrrolidin-1-yl)ethyl)benzofuran-5-yl)methanone treatment measured up to 180 mins by PET imaging; type: ADME, organism-based, Macaca mulatta; details: in vivo
[15] = test system: Hippocampus; assay: Drug uptake in rhesus monkey hippocampus at 3.91+/-0.46 mCi, iv administered 30 mins post-ciproxifan treatment measured at 180 mins by PET imaging; type: ADME, organism-based, Macaca mulatta; details: in vivo, 3 h; how it was run: as §1
[16] = Drug uptake in rhesus monkey thalamus at 3.91+/-0.46 mCi, iv by PET imaging; type: ADME, organism-based, Macaca mulatta; details: in vivo; how it was run: as §1
[17] = test system: Plasma; assay: Drug metabolism in rhesus monkey plasma assessed as decrease in unchanged compound at 3.87 mCi, iv administered 30 mins post-(R)-(4-fluorophenyl)(2-(2-(2-methylpyrrolidin-1-yl)ethyl)benzofuran-5-yl)methanone treatment by radio-HPLC; type: ADME, organism-based, Macaca mulatta; details: in vivo, 0.5 h
[18] = test system: Brain; assay: Drug uptake in FVB mouse whole brain at 73+/-29 uCi, iv administered 30 mins post-ciproxifan treatment measured at 4.5 mins by PET imaging; type: ADME, organism-based; details: in vivo, 0.075 h; how it was run: as §2
[19] = Unbound fraction in rhesus monkey plasma at 3.91+/-0.46 mCi, iv administered 30 mins post-(R)-(4-fluorophenyl)(2-(2-(2-methylpyrrolidin-1-yl)ethyl)benzofuran-5-yl)methanone treatment by ultrafiltration; type: ADME, organism-based, Macaca mulatta
How it was run: (§3)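 Arterial plasma from monkeys scanned at baseline or 30 min after unlabeled ligand (1.0 mg/kg i.v.) pretreatment; free fraction of [18F]ligand measured by ultrafiltration, each plasma sample in triplicate.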

[20] = test system: Plasma; assay: Drug metabolism in rhesus monkey plasma assessed as radiometabolite formation at 3.87 mCi, iv by radio-HPLC; type: ADME, organism-based, Macaca mulatta; details: in vivo
[21] = Drug uptake in rhesus monkey frontal cortex at 3.91+/-0.46 mCi, iv administered 30 mins post-ciproxifan treatment measured at 180 mins by PET imaging; type: ADME, organism-based, Macaca mulatta; details: in vivo, 3 h; how it was run: as §1
[22] = test system: Brain; assay: Drug uptake in FVB mouse whole brain at 73+/-29 uCi, iv administered 30 mins post-(R)-(4-fluorophenyl)(2-(2-(2-methylpyrrolidin-1-yl)ethyl)benzofuran-5-yl)methanone treatment measured at 90 mins by PET imaging; type: ADME, organism-based; details: in vivo, 1.5 h; how it was run: as §2
[23] = Metabolic stability in monkey whole blood assessed as compound remaining after 2.5 hrs by radio-HPLC; type: ADME, tissue-based, Macaca mulatta; details: rhesus monkey, read-out: Stability
How it was run: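 [18F]Radioligand was incubated in monkey whole blood at room temperature for 2.5 h in vitro, n = 6. Unchanged fraction was measured by radio-HPLC on reverse-phase C18 in a radial compression module, eluted at 2.0 mL/min with MeOH:H2O:Et3N (85:15:0.1).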

[24] = test system: Brain; assay: Drug uptake in FVB mouse whole brain at 73+/-29 uCi, iv administered 30 mins post-(R)-(2-(2-(2-methylpyrrolidin-1-yl)ethyl)benzofuran-5-yl)(4-nitrophenyl)methanone treatment measured at 90 mins by PET imaging; type: ADME, organism-based; details: in vivo, 1.5 h; how it was run: as §2
[25] = test system: Plasma; assay: Drug metabolism in rhesus monkey plasma assessed as decrease in unchanged compound at 3.87 mCi, iv administered 30 mins post-ciproxifan treatment by radio-HPLC; type: ADME, organism-based, Macaca mulatta; details: in vivo, 0.5 h
[26] = Drug uptake in rhesus monkey thalamus at 3.91+/-0.46 mCi, iv administered 30 mins post-(R)-(4-fluorophenyl)(2-(2-(2-methylpyrrolidin-1-yl)ethyl)benzofuran-5-yl)methanone treatment measured up to 180 mins by PET imaging; type: ADME, organism-based, Macaca mulatta; details: in vivo; how it was run: as §1
[27] = Drug uptake in rhesus monkey cerebellum at 3.91+/-0.46 mCi, iv administered 30 mins post-ciproxifan treatment measured at 180 mins by PET imaging; type: ADME, organism-based, Macaca mulatta; details: in vivo, 3 h
[28] = Drug uptake in rhesus monkey skull at 3.91+/-0.46 mCi, iv administered 30 mins post-(R)-(4-fluorophenyl)(2-(2-(2-methylpyrrolidin-1-yl)ethyl)benzofuran-5-yl)methanone treatment measured up to 180 mins by PET imaging; type: ADME, organism-based, Macaca mulatta; details: in vivo
[29] = test system: Hippocampus; assay: Drug uptake in rhesus monkey hippocampus at 3.91+/-0.46 mCi, iv by PET imaging; type: ADME, organism-based, Macaca mulatta; details: in vivo; how it was run: as §1
[30] = Drug uptake in rhesus monkey thalamus at 3.91+/-0.46 mCi, iv administered 30 mins post-ciproxifan treatment measured at 180 mins by PET imaging; type: ADME, organism-based, Macaca mulatta; details: in vivo, 3 h; how it was run: as §1
[31] = test system: Hippocampus; assay: Drug uptake in rhesus monkey hippocampus at 3.91+/-0.46 mCi, iv at 180 mins by PET imaging; type: ADME, organism-based, Macaca mulatta; details: in vivo, 3 h; how it was run: as §1
[32] = test system: Striatum; assay: Drug uptake in rhesus monkey striatum at 3.91+/-0.46 mCi, iv administered 30 mins post-(R)-(4-fluorophenyl)(2-(2-(2-methylpyrrolidin-1-yl)ethyl)benzofuran-5-yl)methanone treatment measured up to 180 mins by PET imaging; type: ADME, organism-based, Macaca mulatta; details: in vivo; how it was run: as §1
[33] = Metabolic stability in monkey plasma assessed as compound remaining after 2.5 hrs by radio-HPLC; type: ADME, cell-free, Macaca mulatta; details: rhesus monkey, read-out: Stability
How it was run: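 Radioligand incubated in monkey plasma in vitro at room temperature for 2.5 h; percent unchanged by reverse-phase radio-HPLC (C18 radial compression, MeOH:H2O:Et3N 85:15:0.1, 2.0 mL/min); n = 6.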

[34] = Unbound fraction in rhesus monkey plasma at 3.91+/-0.46 mCi, iv by ultrafiltration; type: ADME, organism-based, Macaca mulatta; how it was run: as §3

Drug uptake [1]: Not Active
Drug uptake [2]: Not Active
Drug uptake [3]: Not Active
Drug uptake [4]: Not Active
SUV [5]: 2.3
Drug uptake [6]: Not Active
Drug uptake [7]: Not Active
Drug metabolism [8]: Active
Drug uptake [9]: Not Active
Drug metabolism [10]: Not Active
Drug metabolism [11]: Active
Drug metabolism [12]: Active
Drug uptake [13]: Not Active
Drug uptake [14]: Not Active
Drug uptake [15]: Not Active
Drug uptake [16]: Active
Drug metabolism [17]: Active
SUV [18]: 1.98
fraction unbound at 0.5 h [19]: 0.014
Drug metabolism [20]: Active
Drug uptake [21]: Not Active
SUV [22]: < 1.2
remaining at 2.5 h [23]: 98.4%
SUV [24]: < 1.2
Drug metabolism [25]: Active
Drug uptake [26]: Not Active
Drug uptake [27]: Active
Drug uptake [28]: Not Active
Drug uptake [29]: Active
Drug uptake [30]: Not Active
Drug uptake [31]: Not Active
Drug uptake [32]: Not Active
remaining at 2.5 h [33]: 99.2%
fraction unbound [34]: 0.0208
SMILES: C[C@@H]1CCCN1CCc1cc2cc(C(=O)c3ccc([18F])cc3)ccc2o1
